Results as given in ChEMBL document CHEMBL4152390, “Discovery of the First-in-Class Dual Histone Deacetylase-Proteasome Inhibitor” (J Med Chem, 2018).
pIC50: −log10 of the molar value. Calls of active or inactive are those of the source. No cut-off for these calls is given here.

Key:
[1] = target: T1, Protein deacetylase HDAC6 (Homo sapiens) (UniProt Q9UBN7); assay: Inhibition of HDAC6 in human SEM cells assessed as increase in acetyl-histone H3 expression at 0.1 to 10 uM after 24 hrs by immunoblot assay; type: cell-based
T1 sequence (whole entry): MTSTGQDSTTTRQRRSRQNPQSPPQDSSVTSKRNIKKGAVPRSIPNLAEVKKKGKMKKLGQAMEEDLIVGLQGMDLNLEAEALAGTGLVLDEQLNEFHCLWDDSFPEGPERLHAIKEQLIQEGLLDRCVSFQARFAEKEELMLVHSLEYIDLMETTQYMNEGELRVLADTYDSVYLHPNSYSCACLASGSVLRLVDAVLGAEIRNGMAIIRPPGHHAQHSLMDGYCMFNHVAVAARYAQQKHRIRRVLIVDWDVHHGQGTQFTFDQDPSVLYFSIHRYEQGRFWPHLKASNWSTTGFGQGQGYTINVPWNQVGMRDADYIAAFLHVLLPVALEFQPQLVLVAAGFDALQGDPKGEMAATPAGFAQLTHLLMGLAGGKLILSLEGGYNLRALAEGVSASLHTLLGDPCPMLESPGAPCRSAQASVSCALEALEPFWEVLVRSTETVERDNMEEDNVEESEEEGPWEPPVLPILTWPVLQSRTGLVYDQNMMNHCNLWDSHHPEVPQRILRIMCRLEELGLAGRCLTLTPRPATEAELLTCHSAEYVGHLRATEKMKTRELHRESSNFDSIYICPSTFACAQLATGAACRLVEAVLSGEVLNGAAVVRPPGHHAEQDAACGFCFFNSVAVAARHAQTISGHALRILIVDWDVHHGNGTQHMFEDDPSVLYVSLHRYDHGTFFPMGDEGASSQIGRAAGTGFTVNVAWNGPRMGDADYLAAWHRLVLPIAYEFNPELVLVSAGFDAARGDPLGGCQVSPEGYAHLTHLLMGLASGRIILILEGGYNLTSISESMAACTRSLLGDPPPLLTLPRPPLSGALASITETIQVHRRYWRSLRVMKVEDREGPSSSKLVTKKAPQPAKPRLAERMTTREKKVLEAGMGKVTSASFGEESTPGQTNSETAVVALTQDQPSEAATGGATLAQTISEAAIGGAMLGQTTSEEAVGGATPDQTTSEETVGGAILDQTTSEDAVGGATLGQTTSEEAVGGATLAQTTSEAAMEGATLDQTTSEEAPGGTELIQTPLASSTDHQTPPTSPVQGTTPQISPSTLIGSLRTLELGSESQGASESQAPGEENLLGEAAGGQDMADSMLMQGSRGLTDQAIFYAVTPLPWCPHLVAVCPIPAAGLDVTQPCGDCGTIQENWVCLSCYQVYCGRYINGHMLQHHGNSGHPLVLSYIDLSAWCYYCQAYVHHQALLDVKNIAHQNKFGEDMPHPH
Outline: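 Cells exposed for 24 h at indicated concentrations; lysates immunoblotted for acetyl-α-tubulin, acetyl-histone H3, PARP, with GAPDH as loading control.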

SEM cells [2] = assay: Inhibition of HDAC6/chymotrypsin-like activity of 20S proteasome in human SEM cells assessed as increase in HSP40 protein expression at 0.1 to 10 uM after 18 hrs by Western blot assay; type: cell-based
Outline: (§1)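 Cells treated 18 h at indicated concentrations; lysates analysed by western blot for heat shock (Grp94, HSP70, HSP40, HSP27), UPR (BIP, ATF4, ATF6, pJNK) and autophagy (LC3B, p62) proteins.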

SEM cells [3] = assay: Inhibition of HDAC6/chymotrypsin-like activity of 20S proteasome in human SEM cells assessed as increase in HSP27 protein expression at 0.1 to 10 uM after 18 hrs by Western blot assay; type: cell-based; outline: as §1
[4] = target: T2, Proteasome component C5 (Homo sapiens) (UniProt P20618); assay: Inhibition of caspase-like activity of 20S proteasome in human SEM cells at 4 nM to 25 uM using Z-nLPnLD-aminoluciferin as substrate after 2 hrs by proteasome-Glo assay; type: cell-based
T2 sequence (whole entry): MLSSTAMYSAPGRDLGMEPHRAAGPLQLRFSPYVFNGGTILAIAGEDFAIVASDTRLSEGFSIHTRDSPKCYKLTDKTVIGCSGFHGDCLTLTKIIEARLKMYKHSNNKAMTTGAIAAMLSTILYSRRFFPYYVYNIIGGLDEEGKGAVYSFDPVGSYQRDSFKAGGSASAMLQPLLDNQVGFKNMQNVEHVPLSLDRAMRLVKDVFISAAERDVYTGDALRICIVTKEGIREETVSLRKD

[5] = Cytotoxicity against human BCP-ALL cells derived from patient 2 after 72 hrs by CellTiter-Glo luminescent cell viability assay; type: functional, cell-based
Outline: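 Compounds dispensed digitally at increasing concentrations, 50 nM–25 μM; viability read by CellTiter-Glo luminescence after 72 h. Raw data normalized to controls, IC50 from sigmoid dose curve by non-linear regression. Patient samples: primary cells from newly diagnosed or relapsed patients, cultured in stem cell expansion or mononuclear cell medium.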

C[C@H](NC(=O)[C@H](CC(=O)NCC(C)(C)C)NC(=O)c1ccc(C(=O)NO)cc1)C(=O)NCc1ccccc1
inhibition [1]: Active | inhibition (SEM cells [2]): Active | inhibition (SEM cells [3]): Active | inhibition [4]: inactive | pIC50 [5]: 5.74
